Measured values of several laboratories.
Protocols differ between the studies behind these lines.
Target: Rhodopsin kinase GRK1 (GRK1, Homo sapiens, UniProt Q15835)
One construct used (Q15835 1-563): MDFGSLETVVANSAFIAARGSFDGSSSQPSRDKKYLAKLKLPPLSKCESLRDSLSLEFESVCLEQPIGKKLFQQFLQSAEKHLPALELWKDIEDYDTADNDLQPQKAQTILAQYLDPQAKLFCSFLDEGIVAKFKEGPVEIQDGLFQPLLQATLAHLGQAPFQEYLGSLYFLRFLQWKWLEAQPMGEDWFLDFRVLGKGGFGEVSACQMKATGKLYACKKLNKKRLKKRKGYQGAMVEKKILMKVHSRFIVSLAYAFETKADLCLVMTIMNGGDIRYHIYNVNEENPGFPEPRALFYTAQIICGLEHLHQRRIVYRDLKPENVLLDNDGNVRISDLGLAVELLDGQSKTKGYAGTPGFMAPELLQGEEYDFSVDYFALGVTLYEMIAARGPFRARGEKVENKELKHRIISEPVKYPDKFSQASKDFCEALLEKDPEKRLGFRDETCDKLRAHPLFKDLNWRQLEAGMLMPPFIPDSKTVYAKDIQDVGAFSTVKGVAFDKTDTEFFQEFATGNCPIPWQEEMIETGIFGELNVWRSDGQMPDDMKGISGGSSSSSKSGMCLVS

C[C@H]1CCN(c2nccc(-c3cnn4ncccc34)n2)C1
remaining binding (binding; 1 µM): 74%

C[C@@]1(Cc2ccc(C#N)cc2)C(=O)N(c2cc(Cl)cc(Cl)c2)c2ncc(C(=O)NC3(c4nc(C5CCC5)no4)CC3)n21
remaining binding (cell-free assay; competition with immobilised ligand; 1 µM): 100%

c1cnn2ncc(-c3ccnc(N4CCC45COC5)n3)c2c1
remaining binding (binding; 1 µM): 61%

CCC(=O)N[C@@H]1CC[C@H](C(=O)N(C)c2ccc(-c3nc4ccccc4o3)cc2)C1
remaining binding (cell-free assay; competition with immobilised ligand; 1 µM): 76%

O=C(c1ccc(Nc2ncc(Cl)c(-c3ccc(Cl)s3)n2)cc1)N1CCC(N2CCCC2)CC1
remaining binding (binding; competition with immobilised ligand; 1 µM): 100%

O=C(NCC1CCOCC1)c1n[nH]cc1NC(=O)c1c(F)cccc1F
remaining binding (binding; competition with immobilised ligand; 1 µM): 77%

C=CC(=O)N1CCC(C(=O)NCC(=O)N2CCN(c3nc(-c4cnc(N)nc4C(F)F)nc(N4CCOCC4)n3)CC2)CC1
remaining binding (binding; competition with immobilised ligand; 1 µM): 67%

Cc1cnc(Nc2ccc(C(=O)N3CCC(N4CCCC4)CC3)cc2)nc1-c1cc2ccccc2s1
remaining binding (binding; competition with immobilised ligand; 1 µM): 64%

CS(=O)(=O)NCC[C@H](NC(=O)c1cncc2c1cnn2-c1ccc(F)cc1)c1ccnc(S(C)(=O)=O)c1
remaining binding (cell-free assay; competition with immobilised ligand; 1 µM): 100%

COc1cnc(Nc2cccc(S(N)(=O)=O)c2)nc1N1CCN(c2ccccc2)CC1
remaining binding (binding; competition with immobilised ligand; 1 µM): 99%

COc1ccnn2ncc(-c3ccnc(N(C)C)n3)c12
remaining binding (binding; 1 µM): 82%

COc1ncc2cc3ccccc3nc2c1C#N
remaining binding (cell-free assay; competition with immobilised ligand; 5 µM): 98%

CN(C(=O)c1ccccc1)c1cc(N(C)c2ccc3c(c2)CCc2ccc(C(=O)NCCN4CCOCC4)cc2C3=O)ccc1F
remaining binding (cell-free assay; competition with immobilised ligand; 1 µM): 93%

O=C(NCCCN1CCOCC1)c1ccc(Nc2ncc(Cl)c(-c3ccc(Cl)s3)n2)cc1
remaining binding (binding; competition with immobilised ligand; 1 µM): 100%

C[C@@H](c1ccc(-n2cnc3c(N)ncnc32)cc1)N1CCc2nn(C)c(Cc3ccccc3)c2C1=O
remaining binding (binding; competition with immobilised ligand; 0.1 µM): 76%

CS(=O)(=O)c1cc(C2(NC(=O)c3cncc4c3cnn4-c3ccc(F)cc3)CC2)ccn1
remaining binding (cell-free assay; competition with immobilised ligand; 1 µM): 87%

N[C@@H]1CCN(c2nccc(-c3cnn4ncccc34)n2)C1
remaining binding (binding; 1 µM): 100%

Cn1cc(Cl)c2c(Oc3c(F)cc(Nc4cc(Cl)nc(N)n4)cc3F)ccnc21
remaining binding (cell-free assay; competition with immobilised ligand; 0.1 µM): 92%

CN(CCCC(F)(F)F)c1nccc(-c2cnn3ncccc23)n1
remaining binding (binding; 1 µM): 100%
